Laboratory results from ChEMBL document CHEMBL1124441, “Synthesis of congeners and prodrugs. 3. Water-soluble prodrugs of taxol with potent antitumor activity” (1989).

Legend:
Format in all cases: functional, Mus musculus
Conditions in all cases: route intraperitoneal
B16 [1] = assay: Antitumor activity in B16 Melanoma system animals is indicated by survivors on day 4 at a dose of 6.25 mg/kg intraperitoneally
Procedure, shortened: (§1)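 B16 melanoma, 10^6 cells inoculated ip on day 0. Ip treatment started day 1, schedule Q01Dx09 (one dose daily for 9 days). The score is live animals on day 4 over total animals; early deaths are taken as drug toxicity.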

B16 [2] = assay: Difference in body weight in grams between test and control animals at a dose of 25 mg/kg intraperitoneally
Procedure, shortened: (§2)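 B16 melanoma system: 10⁶ tumor cells inoculated ip on day 0. Drug given ip once daily for 9 days (Q01Dx09) starting day 1, dose as mg/kg body weight per injection. Read-out is the body-weight difference in grams, treated minus control animals. Early deaths, taken as toxicity, are scored on day 4.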

B16 [3] = assay: Antitumor activity in B16 Melanoma system animals is indicated by survivors on day 4 at a dose of 12.5 mg/kg intraperitoneally; procedure, shortened: as §1
B16 [4] = assay: Percent of median lifetime of test animals divided by the median lifetime of control animals at a dose of 25 mg/kg intraperitoneally
Procedure, shortened: (§3)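 B16 melanoma inoculated ip (10⁶ cells) on day 0. Daily ip treatment for 9 days (Q01Dx09) begins day 1, dosed per injection in mg/kg. %T/C is the median lifespan of treated animals divided by that of tumored untreated controls, ×100. Cures are animals alive on the last test day. Toxic deaths are assessed on day 4.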

B16 [5] = assay: Percent of median lifetime of test animals divided by the median lifetime of control animals at a dose of 50 mg/kg intraperitoneally; procedure, shortened: as §3
B16 [6] = assay: Antitumor activity in B16 Melanoma system animals is indicated by survivors on day 4 at a dose of 50 mg/kg intraperitoneally; procedure, shortened: as §1
B16 [7] = assay: Percent of median lifetime of test animals divided by the median lifetime of control animals at a dose of 6.25 mg/kg intraperitoneally; procedure, shortened: as §3
B16 [8] = assay: Antitumor activity in B16 Melanoma system animals is indicated by survivors on day 4 at a dose of 25 mg/kg intraperitoneally; procedure, shortened: as §1
B16 [9] = assay: Difference in body weight in grams between test and control animals at a dose of 6.25 mg/kg intraperitoneally; procedure, shortened: as §2
B16 [10] = assay: Difference in body weight in grams between test and control animals at a dose of 50 mg/kg intraperitoneally; procedure, shortened: as §2
B16 [11] = assay: Percent of median lifetime of test animals divided by the median lifetime of control animals at a dose of 12.5 mg/kg intraperitoneally; procedure, shortened: as §3
B16 [12] = assay: Difference in body weight in grams between test and control animals at a dose of 12.5 mg/kg intraperitoneally; procedure, shortened: as §2
B16 [13] = assay: Antitumor activity in B16 Melanoma system animals is indicated by survivors on day 4 at a dose of 49 mg/kg intraperitoneally; procedure, shortened: as §1
B16 [14] = assay: Antitumor activity in B16 Melanoma system animals is indicated by survivors on day 4 at a dose of 24.5 mg/kg intraperitoneally; procedure, shortened: as §1
B16 [15] = assay: Difference in body weight in grams between test and control animals at a dose of 6.13 mg/kg intraperitoneally
Procedure, shortened: (§4)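 B16 melanoma, 10^6 cells ip on day 0, then ip dosing from day 1, once daily for 9 days (Q01Dx09). The value is the body-weight difference in grams, treated minus tumored control animals.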

B16 [16] = assay: Antitumor activity in B16 Melanoma system animals is indicated by survivors on day 4 at a dose of 12.25 mg/kg intraperitoneally; procedure, shortened: as §1
B16 [17] = assay: Percent of median lifetime of test animals divided by the median lifetime of control animals at a dose of 6.13 mg/kg intraperitoneally
Procedure, shortened: (§5)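 B16 melanoma, 10^6 cells ip on day 0, ip treatment from day 1, Q01Dx09 (single dose daily for 9 days). %T/C is median lifetime of treated over untreated tumored controls, times 100. Early deaths are assessed on day 4 for toxicity. Cures are animals alive on the last test day.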

B16 [18] = assay: Percent of median lifetime of test animals divided by the median lifetime of control animals at a dose of 49 mg/kg intraperitoneally; procedure, shortened: as §5
B16 [19] = assay: Percent of median lifetime of test animals divided by the median lifetime of control animals at a dose of 12.25 mg/kg intraperitoneally; procedure, shortened: as §5
B16 [20] = assay: Percent of median lifetime of test animals divided by the median lifetime of control animals at a dose of 24.5 mg/kg intraperitoneally; procedure, shortened: as §5
B16 [21] = assay: Difference in body weight in grams between test and control animals at a dose of 24.5 mg/kg intraperitoneally; procedure, shortened: as §4
B16 [22] = assay: Difference in body weight in grams between test and control animals at a dose of 49 mg/kg intraperitoneally; procedure, shortened: as §4
B16 [23] = assay: Difference in body weight in grams between test and control animals at a dose of 12.25 mg/kg intraperitoneally; procedure, shortened: as §4
B16 [24] = assay: Antitumor activity in B16 Melanoma system animals is indicated by survivors on day 4 at a dose of 6.13 mg/kg intraperitoneally; procedure, shortened: as §1

For `CC(=O)OC1C(=O)[C@@]2(C)[C@H]([C@H](OC(=O)c3ccccc3)[C@]3(O)CC(OC(=O)C(OC(=O)CCC(=O)O)C(NC(=O)c4ccccc4)c4ccccc4)C(C)=C1C3(C)C)[C@]1(OC(C)=O)CO[C@@H]1C[C@@H]2O.CNC[C@H](O)[C@@H](O)[C@H](O)[C@H](O)CO` (some centres undefined), the Activity (B16 [1]) was 10, the Weight difference (B16 [2]) was 0.3 g and the Activity (B16 [3]) was 10. It also gave a T/C (B16 [4]) of 176%, a T/C (B16 [5]) of 241% and an Activity (B16 [6]) of 10. The T/C (B16 [7]) was 125%, the Activity (B16 [8]) was 10 and the Weight difference (B16 [9]) was -0.2 g. For the same compound, the Weight difference (B16 [10]) was -0.6 g, the T/C (B16 [11]) was 134% and the Weight difference (B16 [12]) was 0.3 g.

With `CC(=O)OC1C(=O)[C@@]2(C)[C@H]([C@H](OC(=O)c3ccccc3)[C@]3(O)CC(OC(=O)C(OC(=O)CCCC(=O)[O-])C(NC(=O)c4ccccc4)c4ccccc4)C(C)=C1C3(C)C)[C@]1(OC(C)=O)CO[C@@H]1C[C@@H]2O.[Na+]` (some centres undefined) the Activity (B16 [13]) was 7, the Activity (B16 [14]) was 7 and the Weight difference (B16 [15]) was 0.4 g. For the same compound, the Activity (B16 [16]) was 8, the T/C (B16 [17]) was 159% and the T/C (B16 [18]) was 339%. For the same compound, the T/C (B16 [19]) was 192%, the T/C (B16 [20]) was 225% and the Weight difference (B16 [21]) was 1.5 g. For the same compound, the Weight difference (B16 [22]) was 0.8 g, the Weight difference (B16 [23]) was 0.6 g and the Activity (B16 [24]) was 8.
